Experimental data as given in ChEMBL document CHEMBL1687823, “PA-824 exhibits time-dependent activity in a murine model of tuberculosis” (Antimicrob Agents Chemother, 2011).
Active and inactive are the calls of the source. The calls are words filed in the database; no cut-off is given here.

What was measured:
[1] = Elimination half life in BALB/c mouse up to 1456 mg/kg, po administered as single dose; format: ADME, organism-based; design: route oral; details: in vivo, read-out: beta t1/2 (converted)
Summary of the method: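 Uninfected 6-week female BALB/c mice received single oral gavage doses of 3–1,458 mg/kg as a cyclodextrin-micelle suspension. Three mice per time point were bled by cardiac puncture under isoflurane at 0.5–120 h. Serum levels were measured by validated HPLC-UV (standards 0.20–50 µg/ml).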

[2] = test system: Mycobacterium tuberculosis; assay: fT>MIC for >= 1 log reduction in CFU count in Mycobacterium tuberculosis H37Rv in using simulated dose of at 200 mg assessed as time during compound concentration exceeds MIC of 0.25000 ug/ml assuming 7% unbound compound concentration by one compartment human pharmacokinetic model; format: functional
Summary of the method: (§1)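 A one-compartment PK model was fitted to human data to get median parameters. It simulated steady-state total and free concentrations for 100, 200 or 400 mg once daily, assuming 5, 7, 10 or 15% unbound drug. Free T>MIC was computed against MICs of 0.03125–0.25 µg/ml and compared with the mouse-derived T>MIC target for 1-log10 kill.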

[3] = test system: Mycobacterium tuberculosis; assay: fT>MIC for >= 1 log reduction in CFU count in Mycobacterium tuberculosis H37Rv in using simulated dose of at 400 mg assessed as time during compound concentration exceeds MIC of 0.06250 ug/ml assuming 5% unbound compound concentration by one compartment human pharmacokinetic model; format: functional
Summary of the method: (§2)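 Human steady-state simulation: one-compartment PK model fitted to patient data, chosen by AIC. Median PK parameters used to simulate total and free concentrations, assuming 5, 7, 10 or 15% unbound, for 100, 200 and 400 mg once daily. Free levels compared with MICs of 0.03125 to 0.25 µg/ml to give %T>MIC; T>MIC is the cumulative percentage of the dosing interval above MIC.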

[4] = test system: Mycobacterium tuberculosis; assay: fT>MIC for >= 1 log reduction in CFU count in Mycobacterium tuberculosis H37Rv in using simulated dose of at 400 mg assessed as time during compound concentration exceeds MIC of 0.12500 ug/ml assuming 5% unbound compound concentration by one compartment human pharmacokinetic model; format: functional; summary of the method: as §2
[5] = test system: Mycobacterium tuberculosis; assay: fT>MIC for >= 1 log reduction in CFU count in Mycobacterium tuberculosis H37Rv in using simulated dose of at 200 mg assessed as time during compound concentration exceeds MIC of 0.06250 ug/ml assuming 10% unbound compound concentration by one compartment human pharmacokinetic model; format: functional; summary of the method: as §1
[6] = test system: Mycobacterium tuberculosis; assay: fT>MIC for >= 1 log reduction in CFU count in Mycobacterium tuberculosis H37Rv in using simulated dose of at 100 mg assessed as time during compound concentration exceeds MIC of 0.06250 ug/ml assuming 5% unbound compound concentration by one compartment human pharmacokinetic model; format: functional; summary of the method: as §1
[7] = test system: Mycobacterium tuberculosis; assay: Antimicrobial activity against Mycobacterium tuberculosis H37Rv infected in BALB/c mouse assessed as bacteriostatic effect at 12.5 mg/kg, po administered as single dose; format: functional, organism-based; design: dose 12.5 mg/kg
[8] = test system: Mycobacterium tuberculosis; assay: fT>MIC for >= 1 log reduction in CFU count in Mycobacterium tuberculosis H37Rv in using simulated dose of at 200 mg assessed as time during compound concentration exceeds MIC of 0.12500 ug/ml assuming 15% unbound compound concentration by one compartment human pharmacokinetic model; format: functional; summary of the method: as §1
[9] = test system: Mycobacterium tuberculosis; assay: fT>MIC for >= 1 log reduction in CFU count in Mycobacterium tuberculosis H37Rv in using simulated dose of at 400 mg assessed as time during compound concentration exceeds MIC of 0.25000 ug/ml assuming 5% unbound compound concentration by one compartment human pharmacokinetic model; format: functional; summary of the method: as §2
[10] = test system: Mycobacterium tuberculosis; assay: fT>MIC for >= 1 log reduction in CFU count in Mycobacterium tuberculosis H37Rv in using simulated dose of at 100 mg assessed as time during compound concentration exceeds MIC of 0.25000 ug/ml assuming 7% unbound compound concentration by one compartment human pharmacokinetic model; format: functional; summary of the method: as §1
[11] = AUC (0 to t) in mouse at 100 or 50 mg/kg, po administered as single dose; format: ADME, organism-based; design: dose 50 mg/kg, route oral; details: plasma
[12] = test system: Mycobacterium tuberculosis; assay: fT>MIC for >= 1 log reduction in CFU count in Mycobacterium tuberculosis H37Rv in using simulated dose of at 100 mg assessed as time during compound concentration exceeds MIC of 0.12500 ug/ml assuming 15% unbound compound concentration by one compartment human pharmacokinetic model; format: functional; summary of the method: as §1
[13] = test system: Mycobacterium tuberculosis; assay: fT>MIC for >= 1 log reduction in CFU count in Mycobacterium tuberculosis H37Rv in using simulated dose of at 100 mg assessed as time during compound concentration exceeds MIC of 0.25000 ug/ml assuming 10% unbound compound concentration by one compartment human pharmacokinetic model; format: functional; summary of the method: as §1
[14] = test system: Mycobacterium tuberculosis; assay: fT>MIC for >= 1 log reduction in CFU count in Mycobacterium tuberculosis H37Rv in using simulated dose of at 200 mg assessed as time during compound concentration exceeds MIC of 0.06250 ug/ml assuming 15% unbound compound concentration by one compartment human pharmacokinetic model; format: functional; summary of the method: as §1
[15] = test system: Mycobacterium tuberculosis; assay: fT>MIC for >= 1 log reduction in CFU count in Mycobacterium tuberculosis H37Rv in using simulated dose of at 400 mg assessed as time during compound concentration exceeds MIC of 0.03125 ug/ml assuming 7% unbound compound concentration by one compartment human pharmacokinetic model; format: functional; summary of the method: as §1
[16] = test system: Mycobacterium tuberculosis; assay: fT>MIC for >= 1 log reduction in CFU count in Mycobacterium tuberculosis H37Rv in using simulated dose of at 400 mg assessed as time during compound concentration exceeds MIC of 0.12500 ug/ml assuming 15% unbound compound concentration by one compartment human pharmacokinetic model; format: functional; summary of the method: as §2
[17] = test system: Mycobacterium tuberculosis; assay: fT>MIC for >= 1 log reduction in CFU count in Mycobacterium tuberculosis H37Rv in using simulated dose of at 200 mg assessed as time during compound concentration exceeds MIC of 0.03125 ug/ml assuming 7% unbound compound concentration by one compartment human pharmacokinetic model; format: functional; summary of the method: as §1
[18] = test system: Mycobacterium tuberculosis; assay: fT>MIC for >= 1 log reduction in CFU count in Mycobacterium tuberculosis H37Rv in using simulated dose of at 100 mg assessed as time during compound concentration exceeds MIC of 0.06250 ug/ml assuming 10% unbound compound concentration by one compartment human pharmacokinetic model; format: functional; summary of the method: as §1

O=[N+]([O-])c1cn2c(n1)OC[C@@H](OCc1ccc(OC(F)(F)F)cc1)C2 [PRETOMANID]
half-life [1]: 4 h
fT>MIC [2]: 0%
fT>MIC [3]: 100%
fT>MIC [4]: 46%
fT>MIC [5]: 100%
fT>MIC [6]: 0%
Activity [7]: Active
fT>MIC [8]: 67%
fT>MIC [9]: 0%
fT>MIC [10]: 0%
AUC(0-t) [11]: 70400 ng·h/mL
fT>MIC [12]: 6%
fT>MIC [13]: 0%
fT>MIC [14]: 100%
fT>MIC [15]: 100%
fT>MIC [16]: 100%
fT>MIC [17]: 100%
fT>MIC [18]: 46%
